From ChEMBL document CHEMBL4152243, “Design, synthesis and biological activities of 2,3-dihydroquinazolin-4(1H)-one derivatives as TRPM2 inhibitors” (Eur J Med Chem, 2018)
pIC50: −log10 of the molar value. The source made the active and inactive calls. The calls are words filed in the database; no cut-off is given here.

Legend:
Format in all cases: cell-based
[1] = biological target: T1, Transient receptor potential cation channel subfamily M member 2 (Homo sapiens, UniProt O94759); experiment: Inhibition of human TRPM2 expressed in HEK293 cells assessed as reduction in H2O2-induced intracellular calcium flux at 30 uM after 30 mins by Fluo3-AM dye based fluorescence imaging assay
T1 sequence (O94759 whole entry): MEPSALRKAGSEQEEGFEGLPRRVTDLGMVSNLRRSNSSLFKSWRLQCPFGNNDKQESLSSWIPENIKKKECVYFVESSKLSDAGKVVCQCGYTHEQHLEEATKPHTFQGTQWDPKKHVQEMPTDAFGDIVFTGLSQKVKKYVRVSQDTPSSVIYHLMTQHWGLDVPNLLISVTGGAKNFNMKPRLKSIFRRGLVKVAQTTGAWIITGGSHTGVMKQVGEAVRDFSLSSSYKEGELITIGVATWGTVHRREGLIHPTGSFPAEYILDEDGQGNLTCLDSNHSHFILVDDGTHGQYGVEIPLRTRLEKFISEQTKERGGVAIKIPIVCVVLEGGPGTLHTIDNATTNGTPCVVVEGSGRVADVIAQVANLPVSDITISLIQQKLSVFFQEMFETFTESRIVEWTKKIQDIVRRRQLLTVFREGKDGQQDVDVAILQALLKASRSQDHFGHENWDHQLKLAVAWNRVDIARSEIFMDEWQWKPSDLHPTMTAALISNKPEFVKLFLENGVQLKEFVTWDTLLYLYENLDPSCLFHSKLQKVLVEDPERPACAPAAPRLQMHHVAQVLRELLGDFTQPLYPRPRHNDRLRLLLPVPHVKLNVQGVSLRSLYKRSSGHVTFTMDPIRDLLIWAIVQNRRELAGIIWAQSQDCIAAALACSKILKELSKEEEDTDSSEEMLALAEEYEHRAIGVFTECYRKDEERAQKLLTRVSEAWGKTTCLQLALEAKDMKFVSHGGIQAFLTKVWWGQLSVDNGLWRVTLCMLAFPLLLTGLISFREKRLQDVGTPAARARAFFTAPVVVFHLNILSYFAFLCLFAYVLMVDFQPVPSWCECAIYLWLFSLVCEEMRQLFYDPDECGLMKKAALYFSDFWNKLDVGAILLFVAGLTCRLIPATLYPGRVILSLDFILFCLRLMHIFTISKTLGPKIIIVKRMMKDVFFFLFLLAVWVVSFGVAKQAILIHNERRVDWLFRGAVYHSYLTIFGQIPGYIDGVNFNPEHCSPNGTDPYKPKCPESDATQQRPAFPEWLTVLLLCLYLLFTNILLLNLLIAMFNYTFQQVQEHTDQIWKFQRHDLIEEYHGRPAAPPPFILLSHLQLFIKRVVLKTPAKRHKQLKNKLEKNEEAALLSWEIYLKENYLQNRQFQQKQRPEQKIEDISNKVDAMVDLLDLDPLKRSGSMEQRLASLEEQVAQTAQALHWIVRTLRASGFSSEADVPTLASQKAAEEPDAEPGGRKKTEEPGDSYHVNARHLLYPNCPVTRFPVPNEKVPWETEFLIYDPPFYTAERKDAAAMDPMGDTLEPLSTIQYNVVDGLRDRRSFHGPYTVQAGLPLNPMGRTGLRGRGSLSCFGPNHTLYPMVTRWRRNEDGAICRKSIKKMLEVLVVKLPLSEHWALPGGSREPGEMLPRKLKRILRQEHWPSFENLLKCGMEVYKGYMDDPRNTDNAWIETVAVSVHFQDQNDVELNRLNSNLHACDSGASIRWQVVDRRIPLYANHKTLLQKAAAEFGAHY

[2] = biological target: T1, Transient receptor potential cation channel subfamily M member 2; experiment: Inhibition of human TRPM2 expressed in HEK293 cells assessed as reduction in ADPR-induced channel currents treated extracellularly after 60 secs by whole cell patch clamp electrophysiology method
Summary of the method: (§1)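 Tetracycline-inducible HEK293 stably expressing human TRPM2 (1 µg/mL tetracycline), whole-cell patch clamp at room temperature. ECS (mM): 145 NaCl, 5.6 KCl, 2 MgCl2, 1.2 CaCl2, 10 HEPES, pH 7.2. ICS contained 500 µM ADPR (pH 7.3). Compound was added to ECS. Held at 0 mV with 500 ms ramps from -100 to 100 mV every 5 s. IC50 came from concentration–response curves; mean ± SEM from at least five cells.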

[3] = test system: Transient receptor potential cation channel subfamily M member 2 (Homo sapiens), O94759 [H995A]; experiment: Inhibition of human TRPM2 H995A mutant expressed in HEK293 cells assessed as reduction in ADPR-induced channel currents at 30 uM treated extracellularly after 50 to 200 secs by whole cell patch clamp electrophysiology method
Chain of Transient receptor potential cation channel subfamily M member 2 (Homo sapiens), O94759 [H995A] (O94759 whole entry H995A): as the sequence (O94759 whole entry) above, with H995A counted along it

[4] = test system: Transient receptor potential cation channel subfamily M member 2 (Homo sapiens), O94759 [D964A]; experiment: Inhibition of human TRPM2 D964A mutant expressed in HEK293 cells assessed as reduction in ADPR-induced channel currents at 30 uM treated extracellularly after 50 to 200 secs by whole cell patch clamp electrophysiology method relative to control
Chain of Transient receptor potential cation channel subfamily M member 2 (Homo sapiens), O94759 [D964A] (O94759 whole entry D964A): as the sequence (O94759 whole entry) above, with D964A counted along it

[5] = biological target: T1, Transient receptor potential cation channel subfamily M member 2; experiment: Inhibition of human TRPM2 expressed in HEK293 cells assessed as reduction in ADPR-induced channel currents at 3 uM treated extracellularly after 60 secs by whole cell patch clamp electrophysiology method relative to control; summary of the method: as §1
[6] = biological target: T1, Transient receptor potential cation channel subfamily M member 2; experiment: Inhibition of human TRPM2 expressed in HEK293 cells assessed as reduction in ADPR-induced channel currents at 30 uM treated extracellularly after 60 secs by whole cell patch clamp electrophysiology method relative to control; summary of the method: as §1
[7] = biological target: T1, Transient receptor potential cation channel subfamily M member 2; experiment: Inhibition of human TRPM2 expressed in HEK293 cells assessed as reduction in ADPR-induced channel currents at 30 to 1000 uM treated simultaneously after 60 secs by whole cell patch clamp electrophysiology method
Summary of the method: (§2)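 Human TRPM2 in tetracycline-inducible HEK293, recorded by whole-cell patch clamp at room temperature. Compound at 30 µM or 1 mM was added to the pipette ICS together with 500 µM ADPR; the ICS (mM) was 147 NaCl, 1 EGTA, 1 MgCl2, 24 HEPES, pH 7.3. Ramps ran from -100 to 100 mV every 5 s from a 0 mV hold, with leak subtraction from the first three ramps.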

[8] = biological target: T1, Transient receptor potential cation channel subfamily M member 2; experiment: Inhibition of human TRPM2 expressed in HEK293 cells assessed as reduction in ADPR-induced channel currents at 30 to 1000 uM treated intracellularly after 60 secs by whole cell patch clamp electrophysiology method; summary of the method: as §2
[9] = biological target: T2, Transient receptor potential cation channel subfamily M member 8 (Homo sapiens, UniProt Q7Z2W7); experiment: Inhibition of human TRPM8 expressed in HEK293 cells assessed as reduction in menthol-induced channel currents at 30 uM treated extracellularly after 60 secs by whole cell patch clamp electrophysiology method relative to control
Summary of the method: (§3)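 HEK293 were transiently transfected with human TRPM8 (pcDNA4/TO) plus GFP using Lipofectamine 2000 and recorded 24–48 h later by whole-cell patch clamp. TRPM8 was activated by 1 mM menthol in ECS. Compound at 30 µM was placed in ECS or ICS, with 0.1 mM 2-APB as reference inhibitor. Mean peak currents reported as mean ± SEM, n = 5.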
Target sequence in this assay (Q7Z2W7 whole entry, looked up): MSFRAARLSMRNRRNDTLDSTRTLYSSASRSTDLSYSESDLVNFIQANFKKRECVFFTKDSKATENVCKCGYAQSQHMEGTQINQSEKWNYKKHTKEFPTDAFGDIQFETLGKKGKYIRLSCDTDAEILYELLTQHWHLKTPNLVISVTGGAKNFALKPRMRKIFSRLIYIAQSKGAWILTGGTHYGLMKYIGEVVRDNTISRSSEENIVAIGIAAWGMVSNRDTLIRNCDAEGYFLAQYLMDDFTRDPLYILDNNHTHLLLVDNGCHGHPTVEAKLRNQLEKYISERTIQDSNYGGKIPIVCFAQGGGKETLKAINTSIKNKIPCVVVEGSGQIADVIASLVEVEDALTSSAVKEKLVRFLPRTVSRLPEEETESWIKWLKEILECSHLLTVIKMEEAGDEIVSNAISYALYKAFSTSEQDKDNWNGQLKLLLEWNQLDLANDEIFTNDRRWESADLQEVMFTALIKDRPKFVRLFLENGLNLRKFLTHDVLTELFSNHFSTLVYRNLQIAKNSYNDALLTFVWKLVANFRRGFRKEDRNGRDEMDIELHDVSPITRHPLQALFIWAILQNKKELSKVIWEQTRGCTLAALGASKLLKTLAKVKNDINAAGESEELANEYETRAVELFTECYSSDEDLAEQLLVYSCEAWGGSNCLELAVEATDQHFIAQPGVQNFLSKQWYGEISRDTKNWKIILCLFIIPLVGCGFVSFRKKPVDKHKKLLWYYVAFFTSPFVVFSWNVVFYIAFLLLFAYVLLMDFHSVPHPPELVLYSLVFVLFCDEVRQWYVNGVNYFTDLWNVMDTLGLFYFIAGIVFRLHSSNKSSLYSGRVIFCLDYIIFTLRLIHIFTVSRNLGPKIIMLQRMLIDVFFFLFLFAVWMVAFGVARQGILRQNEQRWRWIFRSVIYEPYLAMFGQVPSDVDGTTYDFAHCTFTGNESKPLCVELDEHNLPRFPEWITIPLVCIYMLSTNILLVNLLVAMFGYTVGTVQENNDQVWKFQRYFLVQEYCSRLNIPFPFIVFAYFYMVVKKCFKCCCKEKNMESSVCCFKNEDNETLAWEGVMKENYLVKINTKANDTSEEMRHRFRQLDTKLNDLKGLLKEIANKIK

[10] = biological target: T2, Transient receptor potential cation channel subfamily M member 8; experiment: Inhibition of human TRPM8 expressed in HEK293 cells assessed as reduction in menthol-induced channel currents at 30 uM treated intracellularly via pipette after 60 secs by whole cell patch clamp electrophysiology method; summary of the method: as §3
Target sequence in this assay (Q7Z2W7 whole entry, looked up): as above

[11] = biological target: T2, Transient receptor potential cation channel subfamily M member 8; experiment: Inhibition of human TRPM8 expressed in HEK293 cells assessed as reduction in H2O2-induced intracellular calcium flux after 30 mins by Fluo4-AM dye based fluorescence assay
Target sequence in this assay (Q7Z2W7 whole entry): as the sequence (Q7Z2W7 whole entry, looked up) above

Row | Compound | inhibition [1] | inhibition [6] | also measured
1 | Nc1ncnc2c1ncn2[C@@H]1O[C@H](COP(=O)(O)O)[C@@H](O)[C@H]1O | – | – | inhibition [2]: Dose-dependent effect; inhibition [3]: inactive; inhibition [4]: Active
2 | Cc1cc(Br)cc2c1NC(c1c[nH]nc1-c1ccc([N+](=O)[O-])cc1)NC2=O (stereo not given) | – | – | inhibition [5]: 42.1%
3 | Cc1cc(C)c2nc(-c3c[nH]nc3-c3ccccc3)[nH]c(=O)c2c1 | Active | – | –
4 | O=C1NC(c2cc(-c3ccccc3)c[nH]2)Nc2ccccc21 (stereo not given) | Active | – | –
5 | O=C1NC(c2cncn2Cc2ccc(Cl)cc2)Nc2ccccc21 (stereo not given) | Active | – | –
6 | Cc1cc(Cl)cc2c1NC(c1c[nH]nc1-c1ccc(-c3ccccc3)cc1)NC2=O (stereo not given) | – | 17% | –
7 | Cc1cc(Cl)cc2c1NC(c1c[nH]nc1-c1ccc(Cl)cc1)NC2=O (stereo not given) | – | 10.3% | –
8 | O=C1NC(c2c[nH]nc2-c2ccccc2)Nc2c(F)cc(F)cc21 (stereo not given) | – | 37.2% | –
9 | Cc1cc(Cl)cc2c1NC(c1c[nH]nc1-c1ccccc1Br)NC2=O (stereo not given) | – | 17.9% | –
10 | O=C1NC(c2c[nH]nc2-c2ccccc2)Nc2c(I)cc(Cl)cc21 (stereo not given) | – | 89.4% | inhibition [5]: 39.6%
11 | Cc1cc(Cl)cc2c1NC(c1c[nH]nc1-c1ccc([N+](=O)[O-])cc1)NC2=O (stereo not given) | – | 90.4% | inhibition [5]: 43.4%
12 | O=c1[nH]c(-c2c[nH]nc2-c2ccccc2)nc2ncccc12 | Active | – | –
13 | O=c1[nH]c(-c2c[nH]nc2-c2ccccc2)nc2ccccc12 | – | 28.7% | –
14 | CCCCCc1ccc(/C=C/C(=O)Nc2ccccc2C(=O)O)cc1 | – | 89.1% | inhibition [5]: 75.9%; pIC50 [11]: 5.41; pIC50 [2]: 6.49
15 | O=C1NC(c2c[nH]nc2-c2ccccc2)Nc2c(Br)cc(F)cc21 (stereo not given) | Active | – | –
16 | O=C1NC(c2c[nH]nc2-c2ccc(Cl)cc2)Nc2ccccc21 (stereo not given) | Active | – | –

Row | Compound | inhibition [1] | inhibition [6] | also measured
17 | O=c1[nH]c(-c2c[nH]nc2-c2ccccc2)nc2ccc(Cl)cc12 | Active | – | –
18 | O=C1NC(c2c[nH]nc2-c2ccccc2)Nc2cc(Br)ccc21 (stereo not given) | Active | – | –
19 | Cc1cc(Cl)cc2c1NC(c1c[nH]nc1-c1ccc(Br)cc1)NC2=O (stereo not given) | – | 51% | –
20 | O=C1NC(c2c[nH]nc2-c2ccccc2)Nc2c(Br)cc(Br)cc21 (stereo not given) | Active | – | –
21 | Cc1cc(Cl)cc2c(=O)[nH]c(-c3c[nH]nc3-c3ccccc3)nc12 | Active | – | –
22 | Cc1cc(Cl)cc2c1NC(c1c[nH]nc1-c1cccc3ccccc13)NC2=O (stereo not given) | – | 90.2% | inhibition [9]: inactive; inhibition [5]: 50.9%; inhibition [10]: inactive; pIC50 [2]: 5.40
23 | COc1cc(Br)cc2c1NC(c1c[nH]nc1-c1ccccc1)NC2=O (stereo not given) | – | 50.4% | –
24 | Cc1cc(Br)cc2c1NC(c1c[nH]nc1-c1cccc3ccccc13)NC2=O (stereo not given) | – | – | inhibition [9]: inactive; inhibition [5]: 48.7%; inhibition [10]: inactive; pIC50 [2]: 5.43; inhibition [3]: inactive
25 | O=C1NC(c2c[nH]nc2-c2ccccc2)Nc2ccc(F)cc21 (stereo not given) | – | 34.8% | –
26 | O=C1NC(c2c[nH]nc2-c2cccc3ccccc23)Nc2c(I)cc(Cl)cc21 (stereo not given) | – | – | inhibition [5]: 19.9%
27 | Cc1cc(Cl)cc2c1NC(c1cn[nH]c1)NC2=O (stereo not given) | – | 16.9% | –
28 | Cc1cccc2c(=O)[nH]c(-c3c[nH]nc3-c3ccccc3)nc12 | – | 21.2% | –
29 | O=c1[nH]c(SCc2ccncc2)nc2ccccc12 | Active | – | –
30 | O=C1NC(c2c[nH]nc2-c2ccc([N+](=O)[O-])cc2)Nc2c(I)cc(Cl)cc21 (stereo not given) | – | – | inhibition [5]: 34.9%
31 | O=C1NC(c2c[nH]nc2-c2ccccc2)Nc2c(Cl)cc(Cl)cc21 (stereo not given) | Active | – | –
32 | O=C1NC(c2c[nH]nc2-c2ccccc2)Nc2c(I)cc(I)cc21 (stereo not given) | Active | – | –

The next lines start with results.

Row | inhibition [1] | inhibition [6] | Compound | also measured
33 | Active | – | Cc1cc(Br)c2c(c1)C(=O)NC(c1c[nH]nc1-c1ccccc1)N2 (stereo not given) | –
34 | Active | – | O=C1NC(c2c[nH]nc2-c2ccccc2)Nc2c(Br)cccc21 (stereo not given) | –
35 | – | Active | Cc1cc(Cl)cc2c1N[C@@H](c1c[nH]nc1-c1ccccc1)NC2=O | –
36 | Active | 55 to 68.1% | O=C1NC(c2c[nH]nc2-c2ccccc2)Nc2ccccc21 (stereo not given) | inhibition [7]: inactive; inhibition [8]: inactive; inhibition [3]: 4%; inhibition [4]: 40 to 50%
37 | – | 60.5% | Cc1cc(C)c2c(c1)C(=O)NC(c1c[nH]nc1-c1ccccc1)N2 (stereo not given) | –
38 | – | 92.8% | Cc1cc(Br)cc2c1NC(c1c[nH]nc1-c1ccccc1)NC2=O (stereo not given) | inhibition [9]: 19%; inhibition [5]: 50.1%; inhibition [10]: Active; pIC50 [2]: 5.34
39 | – | Active | Cc1cc(Cl)cc2c1N[C@H](c1c[nH]nc1-c1ccccc1)NC2=O | –
40 | Active | – | Cc1cc(I)cc2c1NC(c1c[nH]nc1-c1ccccc1)NC2=O (stereo not given) | –
41 | – | 39.2% | Cc1cccc2c1NC(c1c[nH]nc1-c1ccccc1)NC2=O (stereo not given) | –
42 | Active | – | Cc1cccc2c1C(=O)NC(c1c[nH]nc1-c1ccccc1)N2 (stereo not given) | –
43 | – | 42.7% | Cc1cc(F)cc2c1NC(c1c[nH]nc1-c1ccccc1)NC2=O (stereo not given) | –
44 | – | 90.2% | Cc1cc(Cl)cc2c1NC(c1c[nH]nc1-c1ccccc1)NC2=O (stereo not given) | inhibition [9]: 27%; inhibition [5]: 46.4%; inhibition [10]: Active; pIC50 [2]: 5.29
45 | Active | – | O=C1NC(c2c[nH]nc2-c2ccccc2)Nc2cccc(Cl)c21 (stereo not given) | –
46 | Active | – | O=C1NC(c2c[nH]nc2-c2ccccc2)Nc2c1cccc2[N+](=O)[O-] (stereo not given) | –
47 | – | 27.9% | O=C1NC(c2c[nH]nc2-c2ccccc2)Nc2ccc(Cl)cc21 (stereo not given) | –
